Data as given in ChEMBL document CHEMBL4190206, “Neoclerodane Diterpenoids from Reehal Fatima, Teucrium yemense” (J Nat Prod, 2017).
Calls of active or inactive are those of the source.

Legend:
Escherichia coli [1] = test: Growth stimulation of Escherichia coli at >100 uM measured every 20 mins for 24 hrs by spectrophotometry; format: organism-based
How it was run: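 E. coli in nutrient broth with serially diluted compound, final inoculum 5 × 10^5 cfu mL^-1. Incubated 37°C with 300 rpm shaking, OD600 read every 20 min for 24 h. Data given as OD600 percentage of no-drug control wells, mean ± error.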

Pseudomonas aeruginosa = test: Antimicrobial activity against Pseudomonas aeruginosa assessed as inhibition of microbial growth at 0.03125 to 0.5 mg/ml measured every 20 mins for 24 hrs by spectrophotometry; format: functional, organism-based
How it was run: (§1)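 Broth microdilution: colony suspensions grown overnight at 37°C with shaking, standardised to McFarland 0.5, inoculated at final 5 × 10^5 cfu mL^-1 into nutrient broth holding serially diluted test solution. Rifampicin (61 µM) as control; untreated wells included. 37°C, 300 rpm shaking, OD600 read every 20 min over 24 h.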

Staphylococcus aureus = test: Antimicrobial activity against Staphylococcus aureus assessed as inhibition of microbial growth at 0.03125 to 0.5 mg/ml measured every 20 mins for 24 hrs by spectrophotometry; format: functional, organism-based; how it was run: as §1
Candida albicans = test: Antimicrobial activity against Candida albicans assessed as inhibition of microbial growth at 0.03125 to 0.5 mg/ml measured every 20 mins for 24 hrs by spectrophotometry; format: functional, organism-based; how it was run: as §1
Schistosoma mansoni [2] = test: Antischistosomal activity against schistosomula larval stage of Schistosoma mansoni assessed as effect on phenotype at 10 uM after 24 hrs; format: functional, organism-based
How it was run: (§2)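 24 h cultured, mechanically transformed S. mansoni schistosomula (~120/well) in Basch medium, exposed to compound at 10 µM final (DMSO stock 1.6 mM) in 384-well format; DMSO and auranofin controls, 16 wells each. Incubated 24 h, 37°C, 5% CO2, then high-content imaging scored motility and phenotype.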

Escherichia coli [3] = test: Antimicrobial activity against Escherichia coli assessed as inhibition of microbial growth at 0.03125 to 0.5 mg/ml measured every 20 mins for 24 hrs by spectrophotometry; format: functional, organism-based; how it was run: as §1
HepG2 = test: Cytotoxicity against human HepG2 at <200 uM after 20 hrs by MTT assay; format: cell-based; conditions: hepg2, 20 h
How it was run: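 HepG2 seeded 2.0 × 10^4/well in modified BME with 10% FBS, L-Gln, non-essential amino acids and antibiotic/antimycotic; 24 h at 37°C, 5% CO2 before dosing at 100-0.01 µM final. After 20 h, MTT added for 4 h; formazan dissolved in DMSO:isopropanol (1:1), A570 read. 1% DMSO and 1% Triton X-100 controls; blank-corrected; three data sets.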

[4] = tested on: Mycolicibacterium smegmatis; test: Antimicrobial activity against Mycobacterium smegmatis assessed as inhibition of microbial growth at 0.03125 to 0.5 mg/ml measured every 20 mins for 24 hrs by spectrophotometry; format: functional, organism-based; how it was run: as §1
Schistosoma mansoni [5] = test: Antischistosomal activity against schistosomula larval stage of Schistosoma mansoni assessed as effect on motility at 10 uM after 24 hrs; format: functional, organism-based; how it was run: as §2

Measured: Activity

CC(=O)OC[C@]1(CCC2=CC(O)OC2=O)[C@H](C)C[C@H](O)[C@]2(COC(C)=O)[C@@H]1CC[C@H](O)[C@]21CO1 (stereo partly drawn)
Non-Toxic: HepG2
Dose-dependent effect: Escherichia coli [1]
inactive: all other assays above

CC(=O)OC[C@@]12[C@@H]3CC[C@H](O)[C@]1(O)CO[C@]2(O)C[C@@H](C)[C@]31C[C@@H](c2ccoc2)OC1=O
Non-Toxic: HepG2
not listed: Escherichia coli [1]
inactive: all other assays above

C[C@@H]1C[C@@]2(O)OC[C@]3(O)[C@H]2[C@H](CC[C@@H]3O)[C@@]12C[C@@H](c1ccoc1)OC2=O
Non-Toxic: HepG2
not listed: Escherichia coli [1]
inactive: all other assays above

C[C@@H]1CC(=O)[C@@H]2[C@H](CC[C@H](O)[C@]2(O)COC(=O)c2ccc(O)cc2)[C@@]12C[C@@H](c1ccoc1)OC2=O
Non-Toxic: HepG2
not listed: Escherichia coli [1]
inactive: all other assays above

C[C@@H]1C[C@H](O)[C@]23CO[C@](O)(CC[C@@H]2[C@@]12C[C@@H](c1ccoc1)OC2=O)[C@@H]3CO
Non-Toxic: HepG2
not listed: Escherichia coli [1]
inactive: all other assays above

CC(=O)OC[C@]1(CC(O)c2ccoc2)[C@H](C)C[C@H](O)[C@]2(COC(C)=O)[C@@H]1CC[C@H](O)[C@]21CO1 (stereo partly drawn)
Non-Toxic: HepG2
Dose-dependent effect: Escherichia coli [1]
inactive: all other assays above

C[C@@H]1C[C@@]2(O)OC[C@@]3(O)[C@@H](O)CC[C@@H]4[C@]1(CC(O)c1ccoc1)C(=O)OC[C@]423 (stereo partly drawn)
Non-Toxic: HepG2
not listed: Escherichia coli [1]
inactive: all other assays above
